Assay [1] has as its target T1, Anti-estrogen binding site (AEBS) (Homo sapiens) (UniProt Q15125+Q9UBM7). Put plainly: Relative binding affinity(RBA) against AEBS (Antiestrogen binding site) in rat liver. Particulars: target entry is the homologue from another species. The assay is classed as functional, tissue-based.
For assay [2], the target named is T1, Anti-estrogen binding site (AEBS) (Homo sapiens). Nature of the assay: Relative binding affinity(RBA) against AEBS (Antiestrogen binding site) using EL-4 cells. Particulars: Mus musculus. The format is functional, cell-based.
The target in assay [3] is Estrogen receptor (Homo sapiens) (UniProt Q92731+P03372). Put plainly: Relative binding affinity(RBA) against Estrogen receptor using MCF-7 cells. The format is cell-based. The note with it: MCF7. The gist of the method: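 Competition for ER in MCF7 whole cells suspended in phosphate-buffered saline, 3 × 10^7 cells per duplicate aliquot. Incubated with 5 nM [3H]estradiol with or without 100-fold molar excess of competitor or diethylstilbestrol, then washed and counted as for the AEBS assay. Bound label reported as % of no-competitor control. Mean ± SEM of two experiments.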

In assay [4] the target is T1, Anti-estrogen binding site (AEBS) (Homo sapiens). Put plainly: Relative binding affinity (RBA) against AEBS (Antiestrogen binding site) in rat liver. Particulars: target entry is the homologue from another species. The assay is classed as functional, tissue-based.
Assay [5] shares this target. Put plainly: Displacement of [3H]tamoxifen from AEBS of EL4 cells. Particulars: Mus musculus. The format is functional, cell-based.
Assay [6] relates to MCF7S. Nature of the assay: (§1) Inhibition of [3H]thymidine incorporation into MCF-7 cells. The assay is classed as functional, cell-based. Particulars: Homo sapiens. The gist of the method: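 After 24 h, compound (final […], diluted from 1 mM ethanolic stock; solvent controls) and [3H]thymidine (37 kBq/well) added. Incubated 48 h, then trypsinized, harvested and counted. Mean ± SEM of two experiments.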
A general note: Incorporation of labelled thymidine or its analogues reports DNA synthesis.

The nature of assay [7]: Percent of cell viability by trypan blue exclusion. The format is functional. The gist of the method:
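Viability of EL4 cells in the [3H]acetate cholesterol-synthesis incubations (20 × 10^6 cells/mL; 5 h or 48 h with compound at 10^-7 to 10^-4 M), estimated by trypan blue exclusion.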

Another assay deals with EL4. Nature of the assay: Inhibition of [3H]thymidine incorporation into EL4 cell proliferation. The assay is classed as functional, cell-based. The note with it: Mus musculus, EL4, 48 h. The procedure, abridged:
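Treated 48 h with compound; DNA synthesis measured by [3H]thymidine incorporation, cells harvested onto filters and counted. Mean ± SEM of two experiments.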

Assay [8] concerns the target T1, Anti-estrogen binding site (AEBS) (Homo sapiens). Put plainly: Effect on cholesterol biosynthesis in EL4 cells, 5 hr incubation with 0.25 mM [3H]acetate. The note with it: Mus musculus. The format is functional, cell-based. The procedure, abridged: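 EL4 cells at 20 × 10^6 cells/mL in lipoprotein-poor RPMI given 0.25 mM [3H]acetate for 5 h, without or with compound (10^-6 M or 10^-4 M depending on compound); triplicates in two experiments. KOH/ethanol saponification at 95 °C with [14C]cholesterol recovery standard; petroleum ether extraction. Label in cholesterol as % of total cellular incorporation; % inhibition versus control; Student's t test.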

Assay [9] has the same target. Nature of the assay: Relative binding affinity(RBA) against AEBS (Antiestrogen binding site) in N1-S1 cells. The note with it: Rattus norvegicus. The format is functional, cell-based.
For assay [10] the target is unchanged. Put plainly: Relative binding affinity(RBA) against AEBS (Antiestrogen binding site) in N1-S1 cells.
Assay [11] has the same target. Nature of the assay: Effect on cholesterol biosynthesis in EL4 cells, 48 hr incubation with 0.25 mM [3H]acetate. The format is functional, cell-based. The note with it: Mus musculus. The gist of the method: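 EL4 cells at 20 × 10^6 cells/mL in lipoprotein-poor RPMI, incubated 48 h with 0.25 mM [3H]acetate ± 10^-7 M compound, in triplicate, two experiments. Stopped with KOH/ethanol, [14C]cholesterol added for recovery, saponified 95 °C 90 min. Nonsaponifiable lipids extracted in petroleum ether. Result as % of total incorporated label found in cholesterol; inhibition versus control; Student's t test.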

Assay [12] concerns MCF7S. The assay is described as §1. The assay is classed as functional, cell-based. The note with it: Homo sapiens. The gist of the method: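 MCF7 cells in Hepes-buffered RPMI 1640 with 5% newborn calf serum, seeded 4500 per well. After 24 h, compound (final […], diluted from 1 mM ethanolic stock; solvent controls) and [3H]thymidine (37 kBq/well) added. Incubated 48 h, then trypsinized, harvested and counted. […] Mean ± SEM of two experiments.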
This is another data set of the same source.

Assay [13] concerns the target T1, Anti-estrogen binding site (AEBS) (Homo sapiens). Nature of the assay: Relative binding affinity(RBA) against AEBS (Antiestrogen binding site) in guinea pig uterus. The format is functional, tissue-based. Particulars: Cavia porcellus, target entry is the homologue from another species.
For assay [14] the target is unchanged. Put plainly: Relative binding affinity(RBA) against AEBS (Antiestrogen binding site) in chicken liver. Particulars: Gallus gallus; target entry is the homologue from another species.
For assay [15] the target is unchanged. Put plainly: Relative binding affinity(RBA) against AEBS (Antiestrogen binding site) in MCF-7 cells. The note with it: target entry is the homologue from another species.
For assay [16] the target is unchanged. Put plainly: Relative binding affinity (RBA) against AEBS (Antiestrogen binding site) using N1-S1 cells. The assay is classed as functional, cell-based. The note with it: Rattus norvegicus.
For assay [17] the target is unchanged. Nature of the assay: Relative binding affinity(RBA) against AEBS (Antiestrogen binding site) using N1-S1 cells. The format is functional, cell-based. The note with it: Rattus norvegicus.

In general, IC50 refers to the concentration at which inhibition is half-maximal. Lower therefore signals inhibition by little substance.

`CCN(CC)CCOc1ccc(C(C)(C)C)cc1`: in [1], the relative binding affinity (RBA) came to 0.08. As to `COc1ccc2c(c1)OCC(c1ccc(Br)cc1)=C2c1ccc(OCCN2CCCC2)cc1`, the relative binding affinity (RBA) was 169 in assay [2] and less than 1 in assay [3].

As for `COc1ccc2c(c1)OC(C)(C)[C@H](c1ccccc1)[C@H]2c1ccc(OCCN2CCCC2)cc1`, the relative binding affinity (RBA) in [1] turned out to be 19. Compound `CCN(CC)CCOc1cccc(C(=C2CCCCC2)c2cccc(O)c2)c1` showed a relative binding affinity (RBA) in assay [1] of 6.

In [4], `C=CC(C(=O)OCCN(CC)CC)(c1ccccc1)c1ccccc1` returned a relative binding affinity (RBA) of 10. Take `COc1ccc2c(c1)OC(C)(C)[C@@H](c1ccccc1)[C@H]2c1ccc(OCCN2CCCC2)cc1`: in assay [1], the relative binding affinity (RBA) came to 46. The compound `COc1ccc2c(-c3ccc(OCCN4CCOCC4)cc3)c(Cc3ccc(Cl)cc3)oc2c1.Cl` registered a relative binding affinity (RBA) in assay [5] of 1830. Besides, the IC50 is 6500 nM with MCF7S [6] and 335 nM with EL4. Besides, the Cell viability in assay [7] came out at 79%. In addition, in assay [8], the Activity is 0.11% [middle of 6 runs]. Take `CCN(CC)CCOc1ccc(Cc2ccccc2)cc1`: the relative binding affinity (RBA) in assay [4] stood at 0.06.

As for `CCN(CC)CCOc1ccc(C2=C(c3ccc(F)cc3)COc3cc(OC)ccc32)cc1`, the relative binding affinity (RBA) in [9] was 106; in assay [3] it was less than 1.

On to `C1=C(c2ccccc2)C(c2ccc(OCCN3CCCC3)cc2)Oc2ccccc21` (stereo not drawn), for which, in assay [1], the relative binding affinity (RBA) was determined as 134.

Take `COc1ccc2c(c1)OCC(c1ccc(Cl)cc1)=C2c1ccc(OCCN2CCCC2)cc1`: the results for the relative binding affinity (RBA) in assay [2] and in assay [3] were 257 and less than 1, respectively. As to `CC/C(=C(\c1ccccc1)c1ccc(OCCN(CC)CC)cc1)c1ccccc1`, the figures for the relative binding affinity (RBA) in [10] and in assay [4] were 46 and 21, respectively. In [4], `CCN(CC)CCOC(=O)C(CC(C)C)(c1ccccc1)c1ccccc1` came in with a relative binding affinity (RBA) of 5. In the case of `CC/C(=C(\c1ccccc1)c1ccc(OCCN2CCCC2)cc1)c1ccccc1`, the relative binding affinity (RBA) in [1] was 434.

`COc1ccc2c(-c3ccc(OCCN4CCCC4)cc3)c(-c3ccccc3)oc2c1` gave a relative binding affinity (RBA) in [1] of 23.

With `CC/C(=C(\c1ccccc1)c1ccc(OCCN2CCN(C)CC2)cc1)c1ccccc1`, in assay [1], the relative binding affinity (RBA) turned out to be 540. As for `CN(C)CCOc1cccc(C(=C2CCCCC2)c2cccc(O)c2)c1`, the relative binding affinity (RBA) in assay [1] is 17.

In turn, `CN(C)CCOc1ccc(C2Oc3ccccc3C=C2c2ccccc2)cc1` (stereo not drawn) returned a relative binding affinity (RBA) in [1] of 98. Turning to `CC/C(=C(\c1ccccc1)c1ccc(OCCN2CCOCC2)cc1)c1ccccc1`, the relative binding affinity (RBA) in [1] is 1170. Turning to `COc1ccc2c(c1)OCC(c1ccccc1)=C2c1ccc(OCCN2CCCC2)cc1`, the values for the relative binding affinity (RBA) in assay [2] and in [3] were 557 and less than 1, respectively.

`COc1ccc2c(-c3ccc(OCCN(C)C)cc3)c(Cc3ccc(Cl)cc3)oc2c1`: in assay [5], the relative binding affinity (RBA) stood at 391. The figures for the IC50 in the assay on MCF7S [6] and with EL4 were 5020 nM and 950 nM, respectively.

In the case of `COc1ccc2c(-c3ccc(OCCN4CCCC4)cc3)c(Cc3ccc(Cl)cc3)oc2c1.Cl`, the relative binding affinity (RBA) in [5] is 268. In addition, the Activity is 0.32% [middle of 5 runs] in [11] and 0.12% [middle of 6 runs] in assay [8]. Moreover, the Cell viability in [7] came to 91%. Besides, the IC50 with MCF7S [12] was 2300 nM; in the assay on EL4, 475 nM. `Oc1cccc(C(=C2CCCCC2)c2cccc(OCCN3CCCCC3)c2)c1` gave a relative binding affinity (RBA) in assay [1] of 10. As for `COc1ccc2c(c1)CCC(c1ccccc1)=C2c1ccc(OCCN2CCCC2)cc1`, the relative binding affinity (RBA) in assay [1] came to 90; in assay [13], 124; in assay [14], 183. For `CCCC(C(=O)OCCN(CC)CC)(c1ccccc1)c1ccccc1`, the relative binding affinity (RBA) in assay [4] came out at 12.

In [1], `C1=C(c2ccccc2)C(c2ccc(OCCN3CCCCC3)cc2)Oc2ccccc21` (stereo not drawn) had a relative binding affinity (RBA) of 225. `O=C(c1ccc(OCCN2CCCC2)cc1)c1c(-c2ccc(O)cc2)sc2cc(O)ccc12`: the relative binding affinity (RBA) in [15] was determined as 19; in assay [3], 115. In the case of `COc1ccc2c(c1)OCC(c1ccc(F)cc1)=C2c1ccc(OCCN2CCCC2)cc1`, the relative binding affinity (RBA) is 176 in assay [16] and less than 1 in [3]. For the compound `COc1ccc2c(c1)OCC(c1ccc(F)cc1)=C2c1ccc(OCCN2CCOCC2)cc1`, the relative binding affinity (RBA) in assay [3] is less than 1; in assay [17] it was 68. As for `COc1ccc2c(c1)OCC(c1ccc(F)cc1)=C2c1ccc(OCCN2CCCCC2)cc1`, the relative binding affinity (RBA) was 161 in assay [16] and less than 1 in assay [3]. As for `Oc1cccc(C(=C2CCCCC2)c2cccc(OCCN3CCOCC3)c2)c1`, the relative binding affinity (RBA) in assay [1] came to 25.
